Measured values published in ChEMBL document CHEMBL4020747, “Drug-like property-driven optimization of 4-substituted 1,5-diarylanilines as potent HIV-1 non-nucleoside reverse transcriptase inhibitors against rilpivirine-resistant mutant virus” (Bioorg Med Chem Lett, 2017).
Values after ≈ are worked out from the molar mass of the structure shown.

Columns and labels:
[1] = Inhibition of wild type HIV1 NL4-3 reverse transcriptase infected in human TZM-b1 cells after 2 days by bright Glo-luciferase reporter gene assay; type: cell-based; details: Human immunodeficiency virus 1, NL4-3, TZM-b1, 48 h
Outline: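 Anti-HIV activity against HIV-1 NL4-3 replication in TZM-bl cells, read out by luciferase gene expression. EC50 values from at least three experiments (n = 3). Top test concentration 100 ng/mL for the newly made series.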

[2] = system: Human immunodeficiency virus 1; test: Fold resistance, ratio of EC50 for rilpivirine-resistant HIV1 NL4-3 reverse transcriptase E138K mutant to EC50 for wild type HIV1 NL4-3 reverse transcriptase
Outline: (§1)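 Fold change calculated as EC50 against the resistant NL4-3 variant (E138K or E138K+M184I) divided by EC50 against wild-type NL4-3, both measured in parallel in TZM-bl cells by luciferase reporter expression.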

[3] = Aqueous solubility of the compound in phosphate buffer at pH 7.4 after 4 hrs by HPLC-UV analysis; type: physicochemical
Outline: (§2)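 Aqueous solubility measured by HPLC at pH 2.0 and at pH 7.4.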

[4] = Aqueous solubility of the compound in 0.01 M HCl at pH 2 after 4 hrs by HPLC-UV analysis; type: physicochemical; outline: as §2
[5] = Octanol-water partition coefficient, log P of the compound at pH 7.4 after 24 hrs by HPLC method; type: physicochemical; details: pH 7.4, 24 h
TZM = test: (§3) Cytotoxicity against human TZM-bl cells infected with HIV1 NL4-3; type: cell-based; details: tzm
[6] = Inhibition of rilpivirine-resistant HIV1 NL4-3 reverse transcriptase E138K/M184I double mutant infected in human TZM-b1 cells after 2 days by bright Glo-luciferase reporter gene assay; type: cell-based; details: Human immunodeficiency virus 1, NL4-3, TZM-b1, 48 h
Outline: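 TZM-bl cells infected with NL4-3 variant carrying E138K or E138K+M184I RT mutations; EC50 from luciferase reporter gene expression. Test compounds up to 100 ng/mL highest concentration; at least three experiments (n = 3). Run in parallel with wild-type NL4-3 and reference drug.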

[7] = system: Human immunodeficiency virus; test: Fold resistance, ratio of EC50 for rilpivirine-resistant HIV1 NL4-3 reverse transcriptase E138K/M184I double mutant to EC50 for wild type HIV1 NL4-3 reverse transcriptase; outline: as §1
Liver [8] = test: (§4) Half life in human liver microsomes at 1 uM pretreated up to 45 mins followed by NADPH addition by LC/MS/MS analysis; type: ADME, microsome; details: microsomes, 1 µM
Outline: (§5)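 Remaining parent was quantified by LC/MS/MS at several time points to give t1/2 (min). Data from at least two experiments in parallel.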

Liver [9] = test: (§6) Half life in human liver S9 fractions at 1 uM measured pretreated up to 45 mins followed by NADPH addition by LC/MS/MS analysis; type: ADME, tissue-based; details: s9, 1 µM; outline: as §5
Plasma = test: (§7) Half life in human plasma at 10 ug/ml by LC/MS/MS analysis; type: ADME, cell-free
[10] = as §4; type: ADME, microsome; details: liver microsomes; outline: as §5
[11] = as §6; type: ADME, tissue-based; details: liver S9 fraction; outline: as §5
[12] = as §7; type: ADME, cell-free
[13] = as §3; type: cell-based; details: TZM-bl cells infected with HIV1 NL4-3
[14] = Inhibition of wild-type HIV-1 3B reverse transcriptase infected in human MT4 cells assessed as reduction in virus-induced cytopathic effect after 5 days by MTT assay; type: cell-based; details: Human immunodeficiency virus 1, 3B, MT4, 120 h

half-life at 1 µM [10] [h] | half-life at 1 µM [11] [h] | half-life at 10 ug/ml [12] [h] | SMILES | EC50 [1] [nM] | Ratio EC50 [2] | solubility at 4 h [3] [µg/mL] | solubility at 4 h [4] [µg/mL] | logP [5] | CC50 (TZM) [nM] | EC50 [6] [nM] | Ratio EC50 [7] | t1/2 (Liver [8]) [h] | t1/2 (Liver [9]) [h] | t1/2 (Plasma) [h] | CC50 [13] [nM] | EC50 [14] [nM]
– | – | – | Cc1cc(/C=C/C#N)cc(C)c1Oc1cc(Nc2ccc(C#N)cc2)c(N)cc1C(=O)NCCCO | 24.9 | 0.9 | 1.01 (≈ 2.1 µM) | 19.9 (≈ 41.3 µM) | 3.22 | > 208 | – | – | – | – | – | – | –
– | – | – | Cc1cc(/C=C/C#N)cc(C)c1Oc1cc(Nc2ccc(C#N)cc2)c(N)cc1C(=O)NCCCl | 3.29 | 2.6 | 1.59 (≈ 3.27 µM) | 9.53 (≈ 19.6 µM) | > 5 | > 206 | 17.3 | 5.2 | 1.02 | 1.23 | 8 | – | –
0.233 | 0.233 | 57 | Cc1cc(/C=C/C#N)cc(C)c1Oc1cc(Nc2ccc(C#N)cc2)c(N)cc1C(=O)N1CC(F)(F)C1 | 13.4 | – | 6.59 (≈ 13.2 µM) | 57.6 (≈ 115 µM) | 3.58 | – | – | – | – | – | – | > 200 | –
– | – | – | COCCOC(=O)c1cc(N)c(Nc2ccc(C#N)cc2)cc1Oc1c(C)cc(/C=C/C#N)cc1C | 1.52 | 2.9 | 0.77 (≈ 1.6 µM) | 1.64 (≈ 3.4 µM) | > 5 | > 207 | 9.54 | 6.3 | 0.317 | 0.158 | 62 | – | –
– | – | – | Cc1cc(/C=C/C#N)cc(C)c1Oc1cc(Nc2ccc(C#N)cc2)c(N)cc1C(=O)NN | 11.6 | – | 2.4 (≈ 5.47 µM) | 89.6 (≈ 204 µM) | 2.31 | > 228 | – | – | 0.6 | 0.65 | 8 | – | –
– | – | – | Cc1cc(/C=C/C#N)cc(C)c1Nc1ccnc(Nc2ccc(C#N)cc2)n1 [RILPIVIRINE] | 0.44 | – | – | – | > 5 | > 273 | 2.38 | – | 1.8 | 1.7 | 92 | – | –
– | – | – | Cc1cc(/C=C/C#N)cc(C)c1Oc1cc(Nc2ccc(C#N)cc2)c(N)cc1C(N)=O | – | – | – | – | 3.53 | – | – | – | 1.5 | 1.8 | 65 | – | –
– | – | – | Cc1cc(/C=C/C#N)cc(C)c1Oc1cc(Nc2ccc(C#N)cc2)c(N)cc1C(=O)N1CC1 | 3.33 | 2.6 | 1.2 (≈ 2.67 µM) | 94.2 (≈ 210 µM) | 2.21 | > 223 | 16.7 | 5 | 2.63 | 1.83 | 12 | – | –
– | – | – | Cc1cc(/C=C/C#N)cc(C)c1Oc1cc(Nc2ccc(C#N)cc2)c(N)cc1C(=O)OCCC#N | 1.11 | 2.4 | 0.36 (≈ 0.754 µM) | 0.94 (≈ 1.97 µM) | > 5 | > 210 | 4.61 | 4.1 | 0.283 | 0.2 | 32 | – | –
– | – | – | Cc1cc(C#N)cc(C)c1Oc1nc(Nc2ccc(C#N)cc2)nc(N)c1Br [ETRAVIRINE] | – | – | – | – | – | – | – | – | – | – | – | – | > 1.5
